Laboratory results as given in ChEMBL document CHEMBL3272325, “Structure-activity relationships of dimeric Catharanthus alkaloids. 1. Deacetylvinblastine amide (vindesine) sulfate” (J Med Chem, 1978).
Activity calls are given as the source filed them. The rule behind the calls is not given here.

Legend:
[1] = Antitumor activity against mouse Ridgeway osteogenic sarcoma cells allografted in mouse at 0.2 to 0.3 mg/kg/day, ip; type: functional; details: route intraperitoneal
Summary of the method: (§1)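 Ridgeway osteogenic sarcoma and Gardner lymphosarcoma in mice, with sulfate salts given ip daily on days 1-9. Tumor growth inhibition versus controls scored in bands: +++ = 75-100%, ++ = 50-75%, ± = under 25%.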

[2] = Antitumor activity against mouse Gardner lymphosarcoma cell allografted in mouse at 0.2 to 0.3 mg/kg/day, ip; type: functional; details: route intraperitoneal; summary of the method: as §1
[3] = Toxicity in ip dosed mouse allografted with mouse P1534(J) cells administered from day 1 to day 9; type: organism-based; details: in vivo, read-out: MNTD
Summary of the method: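 P1534(J) leukemia implanted subcutaneously in mice. Sulfate salts given ip daily on days 1-9. Read-out was percent inhibition of tumor growth relative to untreated controls. The highest nontoxic dose was recorded.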

B16 [4] = assay: Antitumor activity against mouse B16 cells allografted in B6D2F1 mouse assessed as mean survival time at 0.648 mg/kg/day, ip administered on day 1, 5 and 9 (reference value: 20.0 days); type: functional; details: route intraperitoneal
Summary of the method: (§2)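 Male B6D2F1 mice implanted ip on day 0 with 0.25 mL of a 20% (w/v) B16 melanoma brei. Alkaloid sulfate salts given ip on days 1, 5, 9 or on days 5, 9, 13, groups of 10, against 30 untreated controls. Read-outs: median survival time with range of individual deaths, and percent increase in life span, with survivors counted on day 56.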

B16 [5] = assay: Antitumor activity against mouse B16 cells allografted in B6D2F1 mouse assessed as mean survival time at 3 mg/kg/day, ip administered on day 1, 5 and 9 (reference value: 20.0 days); type: functional; details: route intraperitoneal; summary of the method: as §2
B16 [6] = assay: Antitumor activity against mouse B16 cells allografted in B6D2F1 mouse assessed as mean survival time at 3 mg/kg/day, ip administered on day 5, 9 and 13 (reference value: 20.0 days); type: functional; details: route intraperitoneal; summary of the method: as §2
B16 [7] = assay: Antitumor activity against mouse B16 cells allografted in B6D2F1 mouse assessed as mean survival time at 1.8 mg/kg/day, ip administered on day 1, 5 and 9 (reference value: 20.0 days); type: functional; details: route intraperitoneal; summary of the method: as §2
B16 [8] = assay: Antitumor activity against mouse B16 cells allografted in B6D2F1 mouse assessed as increase in life span at 1.08 mg/kg/day, ip administered on day 5, 9 and 13 measured for 56 days relative to untreated control; type: functional; details: route intraperitoneal; summary of the method: as §2
P388 [9] = assay: Antitumor activity against mouse P388 cells allografted in mouse assessed as increase in life span at 4 mg/kg/day, ip after 1 day; type: functional; details: 24 h, route intraperitoneal
Summary of the method: (§3)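 P388 ascites implanted ip in mice, 10 animals per group. Sulfate salts given ip either daily on days 1-9 or as a single dose on day 1. Median life span was calculated using all deaths and survivors. Percent increase in life span was taken over untreated controls. The highest nontoxic dose was noted.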

B16 [10] = assay: Antitumor activity against mouse B16 cells allografted in B6D2F1 mouse assessed as increase in life span at 3 mg/kg/day, ip administered on day 5, 9 and 13 measured for 56 days relative to untreated control; type: functional; details: route intraperitoneal; summary of the method: as §2
[11] = Toxicity in ip dosed mouse allografted with mouse p388 cells after 1 day; type: organism-based; details: in vivo, read-out: MNTD; summary of the method: as §3
[12] = Antitumor activity against mouse Ridgeway osteogenic sarcoma cells allografted in mouse at 0.1 to 0.35 mg/kg/day, ip; type: functional; details: route intraperitoneal
Summary of the method: (§4)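 Sulfate salts given ip on days 1-9 against ROS and GLS in mice; tumor growth scored as percent inhibition versus controls (+++ = 75-100%, ++ = 50-75%, ± = under 25%).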

B16 [13] = assay: Antitumor activity against mouse B16 cells allografted in B6D2F1 mouse assessed as mean survival time at 0.389 mg/kg/day, ip administered on day 1, 5 and 9 (reference value: 20.0 days); type: functional; details: route intraperitoneal; summary of the method: as §2
[14] = Antitumor activity against mouse P1534(J) cells allografted in mouse assessed as tumor growth inhibition at 0.35 mg/kg/day, ip administered from day 1 to day 9 relative to unreated control; type: functional; details: P1534J, route intraperitoneal, read-out: TGI
Summary of the method: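 P1534(J) leukemia implanted subcutaneously in mice; sulfate salts given ip on days 1-9. Read-out is percent inhibition of tumor growth versus untreated controls.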

B16 [15] = assay: Antitumor activity against mouse B16 cells allografted in B6D2F1 mouse assessed as mean survival time at 0.648 mg/kg/day, ip administered on day 5, 9 and 13 (reference value: 20.0 days); type: functional; details: route intraperitoneal; summary of the method: as §2
P388 [16] = assay: Antitumor activity against mouse P388 cells allografted in mouse assessed as increase in life span at 9 mg/kg/day, ip after 1 day; type: functional; details: 24 h, route intraperitoneal; summary of the method: as §3
B16 [17] = assay: Antitumor activity against mouse B16 cells allografted in B6D2F1 mouse assessed as increase in life span at 1.08 mg/kg/day, ip administered on day 1, 5 and 9 measured for 56 days relative to untreated control; type: functional; details: route intraperitoneal; summary of the method: as §2
[18] = Antitumor activity against mouse Gardner lymphosarcoma cell allografted in mouse at 0.1 to 0.35 mg/kg/day, ip; type: functional; details: route intraperitoneal; summary of the method: as §4
B16 [19] = assay: Antitumor activity against mouse B16 cells allografted in B6D2F1 mouse assessed as mean survival time at 0.389 mg/kg/day, ip administered on day 5, 9 and 13 (reference value: 20.0 days); type: functional; details: route intraperitoneal; summary of the method: as §2
B16 [20] = assay: Antitumor activity against mouse B16 cells allografted in B6D2F1 mouse assessed as increase in life span at 0.648 mg/kg/day, ip administered on day 1, 5 and 9 measured for 56 days relative to untreated control; type: functional; details: route intraperitoneal; summary of the method: as §2
P388 [21] = assay: Antitumor activity against mouse P388 cells allografted in mouse assessed as survival at 4 mg/kg/day after 1 day; type: functional, organism-based
Summary of the method: (§5)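 P388 ascites implanted ip in mice; sulfate salts dosed either daily or as a single dose on day 1, 10 animals per group. Survivors per total were recorded, median life span was calculated using all deaths and survivors, and percent increase of life span was reported.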

B16 [22] = assay: Antitumor activity against mouse B16 cells allografted in B6D2F1 mouse assessed as increase in life span at 1.8 mg/kg/day, ip administered on day 1, 5 and 9 measured for 56 days relative to untreated control; type: functional; details: route intraperitoneal; summary of the method: as §2
P388 [23] = assay: Antitumor activity against mouse P388 cells allografted in mouse assessed as survival at 2.7 mg/kg/day after 1 day; type: functional, organism-based; summary of the method: as §5
P388 [24] = assay: Antitumor activity against mouse P388 cells allografted in mouse assessed as survival at 0.4 mg/kg/day administered from day 1 to day 9; type: functional, organism-based; summary of the method: as §5
B16 [25] = assay: Antitumor activity against mouse B16 cells allografted in B6D2F1 mouse assessed as increase in life span at 0.648 mg/kg/day, ip administered on day 5, 9 and 13 measured for 56 days relative to untreated control; type: functional; details: route intraperitoneal; summary of the method: as §2
P388 [26] = assay: Antitumor activity against mouse P388 cells allografted in mouse assessed as increase in life span at 0.27 mg/kg/day, ip administered from day 1 to day 9 relative to untreated control; type: functional; details: route intraperitoneal; summary of the method: as §3
P388 [27] = assay: Antitumor activity against mouse P388 cells allografted in mouse assessed as increase in life span at 6 mg/kg/day, ip after 1 day; type: functional; details: 24 h, route intraperitoneal; summary of the method: as §3
[28] = Acute toxicity in ip dosed mouse; type: organism-based; details: in vivo
P388 [29] = assay: Antitumor activity against mouse P388 cells allografted in mouse assessed as increase in life span at 0.6 mg/kg/day, ip administered from day 1 to day 9 relative to untreated control; type: functional; details: route intraperitoneal; summary of the method: as §3
P388 [30] = assay: Antitumor activity against mouse P388 cells allografted in mouse assessed as increase in life span at 0.4 mg/kg/day, ip administered from day 1 to day 9 relative to untreated control; type: functional; details: route intraperitoneal; summary of the method: as §3
B16 [31] = assay: Antitumor activity against mouse B16 cells allografted in B6D2F1 mouse assessed as increase in life span at 0.389 mg/kg/day, ip administered on day 5, 9 and 13 measured for 56 days relative to untreated control; type: functional; details: route intraperitoneal; summary of the method: as §2
P388 [32] = assay: Antitumor activity against mouse P388 cells allografted in mouse assessed as increase in life span at 0.9 mg/kg/day, ip administered from day 1 to day 9 relative to untreated control; type: functional; details: route intraperitoneal; summary of the method: as §3
B16 [33] = assay: Antitumor activity against mouse B16 cells allografted in B6D2F1 mouse assessed as increase in life span at 0.389 mg/kg/day, ip administered on day 1, 5 and 9 measured for 56 days relative to untreated control; type: functional; details: route intraperitoneal; summary of the method: as §2
P388 [34] = assay: Antitumor activity against mouse P388 cells allografted in mouse assessed as increase in life span at 2.7 mg/kg/day, ip after 1 day; type: functional; details: 24 h, route intraperitoneal; summary of the method: as §3
B16 [35] = assay: Antitumor activity against mouse B16 cells allografted in B6D2F1 mouse assessed as increase in life span at 3 mg/kg/day, ip administered on day 1, 5 and 9 measured for 56 days relative to untreated control; type: functional; details: route intraperitoneal; summary of the method: as §2
[36] = Toxicity in ip dosed mouse allografted with mouse p388 cells administered from day 1 to day 9; type: organism-based; details: in vivo, read-out: MNTD; summary of the method: as §3
B16 [37] = assay: Antitumor activity against mouse B16 cells allografted in B6D2F1 mouse assessed as increase in life span at 1.8 mg/kg/day, ip administered on day 5, 9 and 13 measured for 56 days relative to untreated control; type: functional; details: route intraperitoneal; summary of the method: as §2
B16 [38] = assay: Antitumor activity against mouse B16 cells allografted in B6D2F1 mouse assessed as mean survival time at 1.8 mg/kg/day, ip administered on day 5, 9 and 13 (reference value: 20.0 days); type: functional; details: route intraperitoneal; summary of the method: as §2
[39] = Acute toxicity in rat; type: organism-based; details: in vivo
B16 [40] = assay: Antitumor activity against mouse B16 cells allografted in B6D2F1 mouse assessed as mean survival time at 1.08 mg/kg/day, ip administered on day 5, 9 and 13 (reference value: 20.0 days); type: functional; details: route intraperitoneal; summary of the method: as §2
B16 [41] = assay: Antitumor activity against mouse B16 cells allografted in B6D2F1 mouse assessed as mean survival time at 1.08 mg/kg/day, ip administered on day 1, 5 and 9 (reference value: 20.0 days); type: functional; details: route intraperitoneal; summary of the method: as §2

`CC[C@]1(O)C[C@H]2CN(CCc3c([nH]c4ccccc34)[C@@](C(=O)OC)(c3cc4c(cc3OC)N(C)[C@H]3[C@@](O)(C(=O)NN)[C@H](O)[C@]5(CC)C=CCN6CC[C@]43[C@@H]65)C2)C1` gave a TGI [1] of 75% and a TGI [2] of 75%.
For `CC[C@]1(O)C[C@@H]2CN(CCc3c([nH]c4ccccc34)[C@@](C(=O)OC)(c3cc4c(cc3OC)N(C)[C@H]3[C@@](O)(C(=O)OC)[C@H](OC(C)=O)[C@]5(CC)C=CCN6CC[C@]43[C@@H]65)C2)C1.O=S(=O)(O)O` [VINBLASTINE SULFATE], the MTD [3] was 0.35 mg/kg/day, the MST (B16 [4]) was 33.5 days and the MST (B16 [5]) was 40.5 days. It also gave an MST (B16 [6]) of 32.5 days, an MST (B16 [7]) of 38.5 days and an ILS at 1.08 mg/kg/day (B16 [8]) of 39%. The ILS at 4 mg/kg/day (P388 [9]) was 95%, the ILS at 3 mg/kg/day (B16 [10]) was 62% and the MTD at 24 h [11] was 9 mg/kg/day. It also gave a TGI [12] of less than 25%, an MST (B16 [13]) of 32 days and an inhibition in vivo at 0.35 mg/kg/day [14] of 54%. It also gave an MST (B16 [15]) of 28 days, an ILS at 9 mg/kg/day (P388 [16]) of 127% and an ILS at 1.08 mg/kg/day (B16 [17]) of 78%. For the same molecule, the TGI [18] was less than 25%, the MST (B16 [19]) was 22.5 days and the ILS at 0.648 mg/kg/day (B16 [20]) was 68%. The Activity (P388 [21]) was “inactive”, the ILS at 1.8 mg/kg/day (B16 [22]) was 92% and the Activity (P388 [23]) was “inactive”. The Activity (P388 [24]) was “inactive”, the ILS at 0.648 mg/kg/day (B16 [25]) was 40% and the ILS at 0.27 mg/kg/day (P388 [26]) was 131%. The ILS at 6 mg/kg/day (P388 [27]) was 109%, the LD50 [28] was 10 mg/kg and the ILS at 0.6 mg/kg/day (P388 [29]) was greater than 263%. It also gave an ILS at 0.4 mg/kg/day (P388 [30]) of 72%, an ILS at 0.389 mg/kg/day (B16 [31]) of 12% and an ILS at 0.9 mg/kg/day (P388 [32]) of 109%. For the same molecule, the ILS at 0.389 mg/kg/day (B16 [33]) was 60%, the ILS at 2.7 mg/kg/day (P388 [34]) was 81% and the ILS at 3 mg/kg/day (B16 [35]) was 102%. It also gave an MTD [36] of 0.9 mg/kg/day, an ILS at 1.8 mg/kg/day (B16 [37]) of 25% and an MST (B16 [38]) of 25 days. The LD50 [39] was 2.9 mg/kg, the MST (B16 [40]) was 27.5 days and the MST (B16 [41]) was 35.5 days.
